Broadly, the MIC is the smallest concentration in the dilution series that meets the test's criterion for growth inhibition. A lower MIC goes with inhibition by little substance.

One assay relates to Aspergillus niger. In words: Minimum inhibitory concentration was evaluated in vitro againist P. As. niger 16404. Type of assay: functional. The method in brief:
(§1)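 Compounds in water, 50% Me₂SO–water or 100% Me₂SO. Disk-plate prescreen, with those active at 1000 μg/mL then titrated by autodilution. Fungi were grown in proteose peptone no. 3 maltose at 23 °C for 3-5 days. MIC was read as the lowest drug level showing no turbidity.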

The test system of the next assay is Candida albicans. Nature of the assay: Minimum inhibitory concentration was evaluated in vitro againist P. Candida albicans 10231. It is filed as functional. The procedure, abridged: as §1
For another assay, the system named is Escherichia coli. In words: Minimum inhibitory concentration was evaluated in vitro againist Escherichia coli Vogel. It is filed as functional. The procedure, abridged:
(§2)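 Compounds dissolved in water, 50% Me₂SO–water or 100% Me₂SO. They were first screened by disk-plate, and those active at 1000 μg/mL went on to the autotitration method using an automatic diluting device. Bacteria were inoculated into tryptose phosphate broth and incubated at 37 °C for 18-20 h. MIC is the lowest drug level giving complete absence of growth (turbidity).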

A further assay concerns Klebsiella pneumoniae. Nature of the assay: Minimum inhibitory concentration was evaluated in vitro againist Klebsiella pneumoniae 39645. Type of assay: functional. The method in brief:
as §2

For a further assay, the system named is Pseudomonas aeruginosa. Nature of the assay: Minimum inhibitory concentration was evaluated in vitro againist P. Ps. aeruginosa MGH-2. Type of assay: functional. The method in brief: as §2
The test system of a further assay is Proteus mirabilis. Nature of the assay: Minimum inhibitory concentration was evaluated in vitro againist Proteus mirabilis MGH-1. Type of assay: functional. The method in brief: as §2
For another assay, the system named is Proteus vulgaris. In words: Minimum inhibitory concentration was evaluated in vitro againist Proteus vulgaris 9920. It is filed as functional. The method in brief:
as §2

In a further assay the test system is Staphylococcus aureus. Nature of the assay: Minimum inhibitory concentration was evaluated in vitro againist Staphylococcus aureus Smith. It is filed as functional. The method in brief: as §2
Another assay has as its system Streptococcus pyogenes. In words: Minimum inhibitory concentration was evaluated in vitro againist P. Streptococcus pyogenes C-203. It is filed as functional. The method in brief: as §2
The next assay relates to Trichophyton benhamiae. In words: Minimum inhibitory concentration was evaluated in vitro againist P. Trichophyton mentagrophytes 9129. It is filed as functional, Arthroderma benhamiae. The procedure, abridged: as §1

Consider `CCCCCCCCCCCCCCCCCC(=O)NNC(=O)C[n+]1ccccc1`, for which the MIC against Aspergillus niger was over 34 µM; against Candida albicans it was over 17 µM; with Escherichia coli, over 69 µM; in the assay on Klebsiella pneumoniae, over 69 µM; in the assay with Pseudomonas aeruginosa, over 34 µM; against Proteus mirabilis, over 69 µM. The minimum inhibitory concentration (MIC) in the assay with Proteus vulgaris is over 69 µM; against Staphylococcus aureus it was over 34 µM; against Streptococcus pyogenes, 1.1 µM; against Trichophyton benhamiae, over 17 µM.
In the case of `CCCCCCCCCC(=O)NNC(=O)C[n+]1ccccc1`, the MIC against Aspergillus niger was 1500 µM; against Candida albicans it was 730 µM; in the assay on Escherichia coli, over 1500 µM; with Klebsiella pneumoniae, over 1500 µM; against Pseudomonas aeruginosa, over 1500 µM; in the assay with Proteus mirabilis it was over 1500 µM. Also, the minimal inhibitory concentration (MIC) with Proteus vulgaris is over 1500 µM; in the assay on Staphylococcus aureus, 366 µM; in the assay with Streptococcus pyogenes, 370 µM; in the assay with Trichophyton benhamiae it was 1500 µM.
On to `CCCCCCCC/C=C\CCCCCCCC(=O)NNC(=O)C[n+]1ccccc1`, for which the minimum inhibitory concentration (MIC) in the assay with Aspergillus niger is over 34 µM; with Candida albicans, over 17 µM; in the assay on Escherichia coli it was over 69 µM; against Klebsiella pneumoniae it was over 69 µM; in the assay on Pseudomonas aeruginosa, over 34 µM; in the assay on Proteus mirabilis it was over 69 µM. The MIC was over 69 µM in the assay with Proteus vulgaris, over 17 µM against Staphylococcus aureus, 1.1 µM against Streptococcus pyogenes and over 17 µM in the assay with Trichophyton benhamiae.
In the case of `CCCCCCCC(=O)NNC(=O)C[n+]1ccccc1`, the minimal inhibitory concentration (MIC) in the assay with Aspergillus niger, with Candida albicans, against Escherichia coli, with Klebsiella pneumoniae, in the assay on Pseudomonas aeruginosa and against Proteus mirabilis was over 1600 µM in each case. Also, the MIC was over 1600 µM in the assay with Proteus vulgaris, over 1600 µM against Staphylococcus aureus, 1600 µM in the assay with Streptococcus pyogenes and over 1600 µM in the assay with Trichophyton benhamiae.
On to `CCCCCCCCCCCCCC(=O)NNC(=O)C[n+]1ccccc1`, for which the MIC against Aspergillus niger was 39 µM; with Candida albicans, 19.6 µM; against Escherichia coli, over 39 µM; in the assay with Klebsiella pneumoniae, over 79 µM; with Pseudomonas aeruginosa it was over 39 µM; against Proteus mirabilis, over 79 µM. Besides, the MIC against Proteus vulgaris was over 79 µM; against Staphylococcus aureus it was 19.6 µM; against Streptococcus pyogenes, 9.8 µM; in the assay on Trichophyton benhamiae, 39 µM.
On to `CCCCCCCCCCCCCCCC(=O)NNC(=O)C[n+]1ccccc1`, for which the MIC in the assay with Aspergillus niger is 37 µM; against Candida albicans, 18 µM; in the assay on Escherichia coli, over 37 µM; against Klebsiella pneumoniae, over 74 µM; against Pseudomonas aeruginosa it was over 37 µM; in the assay on Proteus mirabilis, over 74 µM. The MIC with Proteus vulgaris is over 74 µM; in the assay with Staphylococcus aureus, 4.6 µM; against Streptococcus pyogenes it was 9.1 µM; in the assay on Trichophyton benhamiae, 37 µM.
`CCCCCCCCCCCC(=O)NNC(=O)C[n+]1ccccc1`: the minimum inhibitory concentration (MIC) worked out at 170 µM against Aspergillus niger; 170 µM in the assay with Candida albicans; 340 µM against Escherichia coli; 680 µM against Klebsiella pneumoniae; 340 µM with Pseudomonas aeruginosa; 1400 µM against Proteus mirabilis. For the same molecule, the MIC in the assay with Proteus vulgaris turned out to be 680 µM; with Staphylococcus aureus it was 85 µM; against Streptococcus pyogenes, 42 µM; with Trichophyton benhamiae it was 170 µM.

The values above are taken from ChEMBL document CHEMBL1121546, “Studies on antimicrobial agents. 1. Synthesis and relation between the antimicrobial activities and certain physicochemical properties of some N'-(pyridinoacetyl) fatty acid hydrazides” (1980).
